ChEMBL document CHEMBL3352492, “Selenorhodamine photosensitizers for photodynamic therapy of P-glycoprotein-expressing cancer cells” (J Med Chem, 2014)
Activity calls are given as the source filed them. The calls are words filed in the database; no cut-off is given here.

Experiments:
Colon 26 [1] = test: Drug uptake in mouse Colon 26 cells at 0.5 uM in presence of 100 uM verapamil by flow cytometry; assay type: ADME, cell-based; conditions: colon 26, 0.5 µM
Outline: (§1)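 Colo-26 cells given 0.5 μM dye for 1 h, with or without 100 μM verapamil. Uptake read by flow cytometry as relative fluorescence, excitation 561 nm and emission 710 nm. Error bars are SD.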

Colon 26 [2] = test: Dark toxicity in mouse Colon 26 cells assessed as cell surviving fraction at 0.1 to 0.5 uM incubated for 1 hr by sulforhodamine B assay; assay type: cell-based; conditions: colon 26, 1 h
Outline: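 Colo-26 murine colon carcinoma cells, 10 000 per well, grown 24 h in RPMI 1640 with 10% FBS. Dye at 0.1–0.5 μM for 1 h in the dark, then fresh medium and 48 h at 37 °C, 5% CO2. Viability by sulforhodamine B, absorbance at 570 nm, reported as surviving fraction.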

Colon 26 [3] = test: Photo-toxicity in mouse Colon 26 cells assessed as reduction in cell surviving fraction at =< 0.5 uM and up to 1 Jcm'-2 of continuous illumination with 350 to 700 nm light incubated for 48 hrs by sulforhodamine B assay; assay type: functional, cell-based
Outline: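 Colo-26 cells, 10 000 per well, grown 24 h in RPMI 1640 with 10% FBS. Dye at ≤0.5 μM for 1 h in the dark. Irradiated up to 1.0 J cm^-2 with 350–700 nm tungsten–halogen light at 3.7–4.1 mW cm^-2, then 48 h at 37 °C. Survival by sulforhodamine B at 570 nm.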

[4] = Photo-stability assessed as drug degradation exposed to after 230 Jcm'-2 of continuous illumination with 350 to 800 nm light in solutions of 10% CH3OH in pH 7.4 buffer; assay type: physicochemical; conditions: solution of 10% CH3OH in pH 7.4 buffer, read-out: Drug degradation
[5] = Photo-stability assessed as drug degradation exposed to after 230 Jcm'-2 of continuous illumination with 500 to 800 nm light in solutions of 10% CH3OH in pH 7.4 buffer; assay type: physicochemical; conditions: solution of 10% CH3OH in pH 7.4 buffer, read-out: Drug degradation
[6] = Lipophilicity, log P of the compound by pH 7.4 at 23 degC by UV-visible spectrophotometry based shake flask method; assay type: physicochemical; conditions: buffer
Outline: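 Shake-flask method. A saturated n-octanol solution of dye was mixed with an equal volume of PBS, pH 7.4, at 23 °C for 3–5 min, then left 1 h to settle. The concentration in each layer was measured by UV–visible spectrophotometry.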

Colon 26 [7] = test: Drug uptake in mouse Colon 26 cells at 0.5 uM in absence of 100 uM verapamil by flow cytometry; assay type: ADME, cell-based; conditions: colon 26, 0.5 µM; outline: as §1
Colon 26 [8] = test: Photo-toxicity in mouse Colon 26 cells assessed as reduction in cell surviving fraction at 0.5 Jcm'-2 of continuous illumination with 350 to 700 nm light incubated for 48 hrs by sulforhodamine B assay; assay type: functional, cell-based; conditions: Colon 26, 48 h
Outline: (§2)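 Colo-26 cells were incubated 1 h in the dark with 0.1–0.5 μM […], then irradiated up to 1.0 J cm^-2 with 350–700 nm tungsten–halogen light (3.7–4.1 mW cm^-2). Cells were kept 48 h and survival was measured by sulforhodamine B assay.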

Colon 26 [9] = test: Photo-toxicity in mouse Colon 26 cells assessed as reduction in cell surviving fraction at 1 Jcm'-2 of continuous illumination with 350 to 700 nm light incubated for 48 hrs by sulforhodamine B assay; assay type: functional, cell-based; conditions: Colon 26, 48 h; outline: as §2
Colon 26 [10] = test: Photo-toxicity in mouse Colon 26 cells assessed as reduction in cell surviving fraction at 0.15 uM at 1 Jcm'-2 of continuous illumination with 350 to 700 nm light incubated for 48 hrs by sulforhodamine B assay; assay type: functional, cell-based
[11] = Permeability in MDCK2-MDR1 cells assessed as cell associated fraction by measuring mass fraction extracted from cell monolayer by methanol wash after 1 hr flux in apical to basolateral direction at 5 uM in presence of 4.3 mg/ml BSA and in presence of P-gp inhibitor LSN335984 by mass spectrometry; assay type: ADME, cell-based, Canis lupus familiaris; conditions: dog, mdck-ii
Outline: (§3)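 MDCKII-MDR1 cells seeded at 50 000 cells cm^-2 on Transwell polycarbonate filters, used on day 6. After a rinse in DPBSH at 37 °C, monolayers were preincubated 30 min in 4.3 mg mL^-1 BSA/DPBSH with or without 5 μM P-gp inhibitor LSN 335984. Then 5 μM dye was added apically and run 1 h AB flux at 37 °C with nutation. Monolayers were rinsed in cold DPBS and extracted 3 min in methanol, and compound was quantified by LC-MS/MS. Cell-associated value is the percentage of added mass recovered.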

[12] = Permeability in MDCK2-MDR1 cells assessed as cell associated fraction by measuring mass fraction extracted from cell monolayer by methanol wash after 1 hr flux in apical to basolateral direction at 5 uM in presence of 4.3 mg/ml BSA and in absence of P-gp inhibitor LSN335984 by mass spectrometry; assay type: ADME, cell-based, Canis lupus familiaris; conditions: dog, mdck-ii; outline: as §3
Colon 26 [13] = test: Potentiation of doxorubicin-induced cytotoxicity against mouse Colon 26 cells at 0.15 uM incubated in dark for 1 hr by sulforhodamine B assay; assay type: functional, cell-based
Outline: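 Colo-26 cells were plated at 10 000/well and held 24 h. Doxorubicin (0.005–5.0 μM) was applied with or without 0.15 μM selenorhodamine, with Dox-only and dye-only controls, for 1 h in the dark with no irradiation. Medium was replaced, then 48 h at 37 °C, 5% CO₂. Surviving fraction by sulforhodamine B assay (570 nm); six replicates; Student's t-test pairwise.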

Colon 26 [14] = test: Photo-toxicity against mouse Colon 26 cells at 0.15 uM incubated in dark for 1 hr then irradiated with light dose of 1 Jcm'-2 of 611 nm laser light measured after 48 hrs by sulforhodamine B assay; assay type: functional, cell-based
Outline: (§4)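 Colo-26 murine colon carcinoma cells were grown in RPMI 1640 with L-glutamine, 10% FBS and 1% penicillin–streptomycin. They were plated at 10 000 cells/well and held 24 h. Selenorhodamine was added at 0.15 μM (final) and cells were kept 1 h in the dark. Cells were then irradiated with a tunable dye laser at λmax ± 2 nm, 3.2 mW cm⁻², to 1 J cm⁻². Medium was replaced, followed by 48 h at 37 °C, 5% CO₂. Viability was read by sulforhodamine B at 570 nm.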

Colon 26 [15] = test: Potentiation of 0.5 uM doxorubicin-induced cytotoxicity against mouse Colon 26 cells at 0.15 uM incubated in dark for 1 hr then irradiated with light dose of 1 Jcm'-2 of 611 nm laser light measured after 48 hrs by sulforhodamine B assay; assay type: functional, cell-based
Outline: (§5)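 Colo-26 cells were plated at 10 000/well and held 24 h. Doxorubicin (0.005, 0.05, 0.5, 1.0 or 5.0 μM) was added with 0.15 μM selenorhodamine, both diluted in RPMI from stocks, with Dox-only and dye-only wells. After 1 h in the dark, cells were laser-irradiated at λmax ± 2 nm, 3.2 mW cm⁻², 1 J cm⁻². Fresh medium, then 48 h at 37 °C, 5% CO₂. Surviving fraction by SRB absorbance at 570 nm; six replicates.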

Colon 26 [16] = test: Potentiation of 1 uM doxorubicin-induced cytotoxicity against mouse Colon 26 cells assessed as cell surviving fraction at 0.15 uM incubated in dark for 1 hr then irradiated with light dose of 1 Jcm'-2 of 611 nm laser light measured after 48 hrs by sulforhodamine B assay; assay type: functional; outline: as §5
Colon 26 [17] = test: Photo-toxicity against mouse Colon 26 cells at 0.15 uM incubated in dark for 1 hr then irradiated with light dose of 1 Jcm'-2 of 613 nm laser light measured after 48 hrs by sulforhodamine B assay; assay type: functional, cell-based; outline: as §4
Colon 26 [18] = test: Potentiation of doxorubicin-induced cytotoxicity against mouse Colon 26 cells at 0.15 uM incubated in dark for 1 hr then irradiated with light dose of 1 Jcm'-2 of 613 nm laser light measured after 48 hrs by sulforhodamine B assay; assay type: functional, cell-based; outline: as §5
[19] = Selectivity index, ratio of LD50 dark toxicity against mouse Colon 26 cells to EC50 for Photo-toxicity against mouse Colon 26 cells 1 Jcm'-2 of continuous illumination with 350 to 700 nm light; assay type: cell-based; conditions: read-out: Ratio LD50/EC50
Colon 26 [20] = test: Photo-toxicity in mouse Colon 26 cells assessed as reduction in cell surviving fraction at 0.15 uM at >5 Jcm'-2 of continuous illumination with 350 to 700 nm light incubated for 48 hrs by sulforhodamine B assay; assay type: functional, cell-based
Colon 26 [21] = test: Photo-toxicity in mouse Colon 26 cells assessed as reduction in cell surviving fraction at 15 Jcm'-2 of continuous illumination with 360 to 800 nm light incubated for 48 hrs by sulforhodamine B assay; conditions: Colon 26, 48 h

SMILES | fold change (FC) (Colon 26 [1]) | Activity (Colon 26 [2]) | Activity (Colon 26 [3]) | logD [6] | Drug uptake (Colon 26 [7]) | EC50 (Colon 26 [8]) [nM] | EC50 (Colon 26 [9]) [nM] | Activity (Colon 26 [13]) | also measured
CCN(CC)C(=O)c1ccc(-c2c3ccc(=[N+](C)C)cc-3sc3cc4c(cc23)C(C)(C)CCN4C)s1.F[P-](F)(F)(F)(F)F | 7 | > 0.95 | inactive | – | – | – | – | – | –
CN1CCC(C)(C)c2cc3c(-c4ccc(C(=S)N5CCCCC5)s4)c4ccc(=[N+](C)C)cc-4[se]c3cc21.[Cl-] | – | – | – | 1.61 | Active | 220 | 140 | inactive | degraded [4]: 50%; degraded [5]: 50%; Activity (Colon 26 [10]): Active; Activity [11]: 55%; Activity [12]: 45%; Activity (Colon 26 [14]): Active; Activity (Colon 26 [15]): Active; Activity (Colon 26 [16]): <=0.2
CN1CCC(C)(C)c2cc3c(-c4ccc(C(=O)N5CCCCC5)s4)c4ccc(=[N+](C)C)cc-4[se]c3cc21.[Cl-] | – | – | – | 2.23 | – | > 500 | 410 | inactive | Activity [11]: 39%; Activity [12]: 16%; Activity (Colon 26 [17]): inactive; Activity (Colon 26 [18]): inactive
CCN(CC)C(=S)c1ccc(-c2c3ccc(=[N+](C)C)cc-3[se]c3cc4c(cc23)C(C)(C)CCN4C)s1.[Cl-] | 1.3 | – | – | 2.41 | Active | 200 | 170 | inactive | degraded [4]: 50%; degraded [5]: 50%; selectivity ratio [19]: 56; Activity (Colon 26 [10]): Active; Activity (Colon 26 [14]): Active; Activity (Colon 26 [15]): Active; Activity (Colon 26 [16]): <=0.2
CCN(CC)C(=O)c1ccc(-c2c3ccc(=[N+](C)C)cc-3[se]c3cc4c(cc23)C(C)(C)CCN4C)s1.[Cl-] | 5 | – | – | 2.26 | – | 310 | 300 | inactive | selectivity ratio [19]: 26; Activity (Colon 26 [20]): Active; Activity (Colon 26 [17]): inactive; Activity (Colon 26 [18]): inactive
CN1CCC(C)(C)c2cc3c(-c4ccc(C(=S)N5CCCCC5)s4)c4ccc(=[N+](C)C)cc-4sc3cc21.F[P-](F)(F)(F)(F)F | – | > 0.95 | inactive | – | Active | – | – | – | Drug uptake (Colon 26 [1]): Not Active
CN1CCC(C)(C)c2cc3c(-c4ccc(C(=O)N5CCCCC5)s4)c4ccc(=[N+](C)C)cc-4sc3cc21.F[P-](F)(F)(F)(F)F | – | > 0.95 | inactive | – | – | – | – | – | –
CCN(CC)C(=S)c1ccc(-c2c3ccc(=[N+](C)C)cc-3sc3cc4c(cc23)C(C)(C)CCN4C)s1.F[P-](F)(F)(F)(F)F | 1.3 | > 0.95 | inactive | – | Active | – | – | – | –
CN(C)c1ccc(-c2cc(-c3ccc(N)cc3)[s+]c(-c3ccc(N)cc3)c2)cc1 | – | – | – | – | – | – | – | – | EC50 (Colon 26 [21]): 70 nM
